The conditions of data set [1]: cited from earlier work.
The subject of data set [2] is human erythroleukemia cell line (HEL). Kind of data set: In vitro cell proliferation. Type of data set: cell-based. The settings on record: 72 hours exposure. In outline:
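HEL cells were seeded at 5×10^3/well and treated 24 h later for 72 h. Doses were 12.5–2,500 nM for the lipid prodrug (free or nanocapsule-loaded) and 5–1,000 nM for the parent nucleoside; blank nanocapsules were excipient-matched. Pellets were frozen at −80°C for ≥48 h, then read by CyQuant. Medium-only wells defined 100% viability. Three independent experiments in quadruplicate; Mann–Whitney test.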

The conditions of data set [3]: phosphate buffer, 37°C, after 24 hours; cited from earlier work.
The conditions of data set [4]: decitabine solution, human plasma, same conditions, after 6 hours; cited from earlier work.
Data set [5] has as its system HEL cells. Kind of data set: Cell-cycle analysis. The data set is classed as cell-based, human. The settings on record: 72 hours, decitabine solution 1,000 nM. In outline:
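HEL cells (RPMI 1640, 10% FBS, 1% antibiotics, 37°C, 5% CO2) were seeded at 5×10^4/well. After 24 h, they were treated with the test compound solution (1,000 nM), prodrug-loaded lipid nanocapsules (2,500 nM), excipient-matched blank nanocapsules or medium for 72 h. Cells were ethanol-fixed (70%, cold) and stained 15 min in the dark with 40 µg/mL propidium iodide plus 100 µg/mL RNase A. Phases were fitted by the Dean Jett Fox model. n=3 plates in triplicate; Mann–Whitney versus medium.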

Like-named read-outs stand apart in the source and are kept apart here.

Consider `Nc1ncn([C@H]2C[C@H](O)[C@@H](CO)O2)c(=O)n1` [Decitabine], for which, in data set [1], the Half-life in plasma is 15 to 25 min. Also, in data set [2], the “Concentration above which cell viability decreased” value is reported as “above 50 nM”. The results for the Initial concentration recovered in data set [3] and in data set [4] were under 50% and under 40%, respectively. Also, in data set [5], the “Cells arrested in G2/M” value was found to be 17.2%.

The record behind these values is publication PMC6440450 (International Journal of Nanomedicine, 2019).
